Reference: ChEMBL document CHEMBL4699586, “Synthesis and biological evaluation of NQO1-activated prodrugs of podophyllotoxin as antitumor agents” (Bioorg Med Chem, 2020)
Activity calls are given as the source filed them. No cut-off for these calls is given here.

Key:
HepG2 [1] = assay: Cytotoxicity against hypoxia-induced human HepG2 cells assessed as reduction in cell viability incubated for 48 hrs by MTT assay; assay type: functional, cell-based; settings: HepG2, 48 h
How it was run: (§1)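 Cell lines A549, HepG2, hypoxic A549/Hyp and HepG2/Hyp, taxol-resistant A549/T, and normal LO2. Log-phase cells allowed to adhere in 96-well plates, then exposed to compound for 48 h. MTT added for 2–3 h. Formazan dissolved in DMSO and absorbance read at 570 nm; IC50 derived.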

HepG2 [2] = assay: Cytotoxicity against human HepG2 cells overexpressing NQO1 assessed as reduction in cell viability incubated for 48 hrs by MTT assay; assay type: functional, cell-based; settings: HepG2, 48 h; how it was run: as §1
A549 [3] = assay: Cytotoxicity against human A549 cells overexpressing NQO1 assessed as reduction in cell viability incubated for 48 hrs by MTT assay; assay type: functional, cell-based; settings: A549, 48 h; how it was run: as §1
L02 = assay: Cytotoxicity against NQO1-deficient human L02 cells assessed as reduction in cell viability incubated for 48 hrs by MTT assay; assay type: cell-based; settings: L02, 48 h; how it was run: as §1
A549 [4] = assay: Cytotoxicity against hypoxia-induced human A549 cells assessed as reduction in cell viability incubated for 48 hrs by MTT assay; assay type: functional, cell-based; settings: A549, 48 h; how it was run: as §1
A549 [5] = assay: Cytotoxicity against taxol-resistant human A549 cells assessed as reduction in cell viability incubated for 48 hrs by MTT assay; assay type: functional, cell-based; settings: A549, 48 h; how it was run: as §1
[6] = Stability of the compound in PBS buffer at 10 uM at pH 5 to 9 incubated for 9 hrs in presence of NADPH by HPLC analysis; assay type: physicochemical; settings: pH 5, 9 h
How it was run: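 No NQO1 present; 10 μM substrate with 100 μM NADPH in PBS containing 2% Tween 80 across pH values 5–9 at 37 °C; timed samples quenched with cold acetonitrile, centrifuged, and quantified by C18 HPLC with UV detection at 292 nm; triplicate.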

[7] = Metabolic stability in rat plasma at 10 uM incubated for 9 hrs in presence of NADPH by HPLC analysis; assay type: ADME, cell-free
How it was run: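 Rat plasma deproteinized by vortexing and centrifugation (10000 rpm, 5 min); supernatant incubated with 10 μM substrate plus 2% Tween 80 at 37 °C for 0–540 min; after centrifugation, supernatant analysed by HPLC (UV 292 nm); run in triplicate.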

[8] = Metabolic stability in human liver S9 fraction at 10 uM incubated for 9 hrs in presence of NADPH by HPLC analysis; assay type: ADME, subcellular; settings: s9, 9 h
How it was run: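 Pooled human liver S9 fraction (0.5 mg) in 10 mM PBS pH 7.4 with 2% Tween 80, substrate 10 μM, 37 °C; started with 100 μM NADPH, quenched with cold acetonitrile at 0–540 min; centrifuged supernatant analysed by HPLC, UV 292 nm; triplicate.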

Tubulin (Homo sapiens) = Tubulin (Homo sapiens) (UniProt P68371+Q9H4B7+P0DPH7+P68366+Q13509+Q71U36+P04350+Q3ZCM7+P07437+P68363+Q9BQE3+Q6PEY2+Q13885+Q9BVA1+Q9BUF5); assay: Inhibition of microtubule assembly in human HepG2 cells at 50 nM incubated for 48 hrs by immunofluorescence microscopic analysis; assay type: cell-based
How it was run: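 HepG2 seeded 12 h at 37 °C, 5% CO₂, then exposed 48 h alongside DMSO vehicle; methanol-fixed, permeabilized in 0.5% Triton X-100/PBS, α-tubulin primary antibody overnight at 4 °C, fluorescent secondary 1 h, DAPI nuclear counterstain; fluorescence microscopy imaging of microtubule networks.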

Sus scrofa [9] = species on record: Sus scrofa; assay: Inhibition of porcine tubulin polymerization at 3 uM measured every 30 secs for 1 hr
How it was run: (§2)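 Commercial tubulin polymerization kit run per manufacturer; test agent at 3 μM with vehicle control, with or without added NQO1 depending on group; absorbance at 340 nm read every 30 s for 1 h to give polymerization/depolymerization kinetic curves.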

HepG2 [10] = assay: Induction of cell cycle arrest in human HepG2 cells assessed as increase in cells accumulation at G2/M phase at 50 nM incubated for 24 hrs by propidium iodide based flow cytometry analysis relative to control; assay type: functional
How it was run: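 HepG2 plated in 12-well plates for 24 h, treated with compound (50 nM) for 24 h. Harvested, washed twice in cold PBS, held in 70% ethanol for 3 h. RNase A treatment 1 h at ambient temperature, then PI stain. Phase distribution by flow cytometry, compared with DMSO control.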

HepG2 [11] = assay: Induction of apoptosis in human HepG2 cells assessed as viable cells at 50 nM incubated for 24 hrs by annexin V-FITC and propidium iodide based flow cytometry analysis (reference value: 95.66 %); assay type: functional; settings: read-out: Activity
HepG2 [12] = assay: Induction of apoptosis in human HepG2 cells assessed as early apoptotic cells at 50 nM incubated for 24 hrs by annexin V-FITC and propidium iodide based flow cytometry analysis (reference value: 1.84 %); assay type: functional
HepG2 [13] = assay: Induction of apoptosis in human HepG2 cells assessed as late apoptotic cells at 50 nM incubated for 24 hrs by annexin V-FITC and propidium iodide based flow cytometry analysis (reference value: 1.56 %); assay type: functional
HepG2 [14] = assay: Induction of apoptosis in human HepG2 cells assessed as necrotic cells at 50 nM incubated for 24 hrs by annexin V-FITC and propidium iodide based flow cytometry analysis (reference value: 0.94 %); assay type: functional
HepG2 [15] = assay: Antitumor activity against human HepG2 cells xenografted in BALB/c nude mouse assessed as tumor growth suppression at 10 mg/kg, ip administered every other day for 17 consecutive days and measured on day 17 by caliper analysis relative to control; assay type: functional; settings: 408 h, time 17 day, read-out: TGI
How it was run: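 BALB/c nude mice, 6 weeks old, given 5×10^6 HepG2 cells s.c. in sterile PBS. Randomized at tumour 70–100 mm³, 6 per group. Dosing i.p. every other day for 17 days in 5% DMSO/40% PEG300/5% Tween-80/50% saline; vehicle arm as control. Caliper volume every 2 days as V = AB²/2. Tumours excised and weighed on day 17; growth inhibition rate calculated.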

[16] = Toxicity in BALB/c mouse xenografted with human HepG2 cells assessed as body weight reduction at 10 mg/kg, ip administered every other day for 17 consecutive days and measured on day 17; assay type: organism-based; settings: in vivo, 408 h, time 17 day
How it was run: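 HepG2 xenografts in 6-week BALB/c nude mice (s.c., 5×10⁶ cells), grouped at 70–100 mm³, n=6; i.p. dosing every other day for 17 days in 5% DMSO/40% PEG300/5% Tween 80/50% saline vehicle; body weight recorded every 2 days.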

[17] = Toxicity in BALB/c mouse xenografted with human HepG2 cells assessed as damage in liver at 5 to 10 mg/kg, ip administered every other day for 17 consecutive days and measured on day 17 by H&E staining based light microscopic analysis; assay type: organism-based; settings: in vivo, 408 h, dose 5-10 mg/kg, time 17 day
How it was run: (§3)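 Six-week-old BALB/c nude mice carrying s.c. HepG2 tumours (5×10⁶ cells in PBS) randomized at 70–100 mm³, 6 per group; i.p. dosing every other day for 17 days in 5% DMSO/40% PEG300/5% Tween 80/50% saline; day-17 organs fixed in 4% paraformaldehyde, paraffin-embedded, H&E stained, light microscopy versus control.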

[18] = Toxicity in BALB/c mouse xenografted with assessed as damage in heart at 5 to 10 mg/kg, ip administered every other day for 17 consecutive days and measured on day 17 by H&E staining based light microscopic analysis; assay type: organism-based; settings: in vivo, 408 h, dose 5-10 mg/kg, time 17 day; how it was run: as §3
[19] = Toxicity in BALB/c mouse xenografted with human HepG2 cells assessed as damage in lung at 5 to 10 mg/kg, ip administered every other day for 17 consecutive days and measured on day 17 by H&E staining based light microscopic analysis; assay type: organism-based; settings: in vivo, 408 h, dose 5-10 mg/kg, time 17 day; how it was run: as §3
[20] = Toxicity in BALB/c mouse xenografted with human HepG2 cells assessed as damage in kidney at 5 to 10 mg/kg, ip administered every other day for 17 consecutive days and measured on day 17 by H&E staining based light microscopic analysis; assay type: organism-based; settings: in vivo, 408 h, dose 5-10 mg/kg, time 17 day; how it was run: as §3
[21] = Toxicity in BALB/c mouse xenografted with human HepG2 cells assessed as damage in spleen at 5 to 10 mg/kg, ip administered every other day for 17 consecutive days and measured on day 17 by H&E staining based light microscopic analysis; assay type: organism-based; settings: in vivo, 408 h, dose 5-10 mg/kg, time 17 day; how it was run: as §3
Sus scrofa [22] = species on record: Sus scrofa; assay: Inhibition of porcine tubulin polymerization at 3 uM in presence of NQO1 and NADPH measured for 1 hr for every 30 sec; how it was run: as §2
[23] = molecular target: T1, NAD(P)H dehydrogenase [quinone] 1 (Homo sapiens, UniProt P15559); assay: Prodrug release assessed as recombinant NQO1 (unknown origin)-mediated podophyllotoxin formation at 20 uM measured after 30 mins in presence of NADPH by HRMS analysis; assay type: ADME; settings: 0.5 h
T1 sequence (P15559 whole entry, the tested form may be a part): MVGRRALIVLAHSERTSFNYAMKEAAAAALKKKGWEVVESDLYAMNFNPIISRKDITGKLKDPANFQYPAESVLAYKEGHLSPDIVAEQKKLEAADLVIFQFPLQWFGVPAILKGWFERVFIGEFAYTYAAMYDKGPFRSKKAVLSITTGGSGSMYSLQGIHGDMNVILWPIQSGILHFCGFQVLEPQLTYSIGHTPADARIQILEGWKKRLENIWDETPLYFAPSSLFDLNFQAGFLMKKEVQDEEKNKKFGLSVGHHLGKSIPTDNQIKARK
How it was run: (§4)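 Recombinant NQO1 (final 10 μg/mL) added to start reaction in 10 mM PBS with 2% Tween 80, 100 μM NADPH and 20 μM prodrug. Incubated at 37 °C, stopped with cold acetonitrile and centrifuged cold. Supernatant analysed by HRMS for release fragments.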

[24] = Selectivity index, ratio of IC50 for NQO1-deficient human L02 cells to IC50 for human HepG2 cells overexpressing NQO1 incubated for 48 hrs by MTT assay
How it was run: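 IC50 in LO2 divided by IC50 in HepG2. Both from MTT after 48 h exposure, with absorbance read at 570 nm.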

[25] = molecular target: T1, NAD(P)H dehydrogenase [quinone] 1; assay: Prodrug release assessed as recombinant NQO1 (unknown origin)-mediated 6-hydroxy-4,4,5,7-tetramethylchroman-2-one formation formation at 20 uM measured after 30 mins in presence of NADPH by HRMS analysis; assay type: ADME; settings: 0.5 h; how it was run: as §4
[26] = molecular target: T1, NAD(P)H dehydrogenase [quinone] 1; assay: Prodrug release assessed as recombinant NQO1 (unknown origin)-mediated N-(4-methylenecyclohexa-2,5-dienylidene)methanamine formation formation at 20 uM measured after 30 mins in presence of NADPH by HRMS analysis; assay type: ADME; settings: 0.5 h; how it was run: as §4
[27] = Toxicity in BALB/c mouse xenografted with human HepG2 cells assessed as animal death at 10 mg/kg, ip administered every other day for 17 consecutive days and measured on day 17; assay type: organism-based; settings: in vivo, 408 h, time 17 day
How it was run: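 HepG2 s.c. xenografts in BALB/c nude mice, 6 per group. Compound given i.p. every other day for 17 days in 5% DMSO/40% PEG300/5% Tween-80/50% saline. Deaths recorded over the experimental period. Body weight monitored every 2 days.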

Structure (SMILES): COc1cc([C@@H]2c3cc4c(cc3[C@@H](OC(=O)OCc3ccc(N(C)C(=O)CC(C)(C)C5=C(C)C(=O)C(C)=C(C)C5=O)cc3)[C@H]3COC(=O)[C@H]23)OCO4)cc(OC)c1OC
- IC50 (HepG2 [1]): 113 nM
- IC50 (HepG2 [2]): 84 nM
- IC50 (A549 [3]): 100 nM
- IC50 (L02): 312 nM
- IC50 (A549 [4]): 185 nM
- IC50 (A549 [5]): 197 nM
- Stabilty [6]: Stable
- Stabilty [7]: Stable
- Stabilty [8]: Stable
- inhibition (Tubulin (Homo sapiens)): Active
- inhibition (Sus scrofa [9]): inactive
- Activity (HepG2 [10]): 27.3%
- viability at 0.05 µM (HepG2 [11]): 63.5%
- Activity (HepG2 [12]): 1.74%
- Activity (HepG2 [13]): 15.76%
- Activity (HepG2 [14]): 18.99%
- inhibition in vivo at 10 mg/kg (HepG2 [15]): 64%
- Activity [16]: Non-Toxic
- Activity [17]: Non-Toxic
- Activity [18]: Non-Toxic
- Activity [19]: Non-Toxic
- Activity [20]: Non-Toxic
- Activity [21]: Non-Toxic
- inhibition (Sus scrofa [22]): Active
- Drug metabolism [23]: Metabolite_Detected
- Ratio IC50 [24]: 3.72
- Drug metabolism [25]: Metabolite_Detected
- Drug metabolism [26]: Metabolite_Detected

Structure (SMILES): COc1cc([C@@H]2c3cc4c(cc3[C@H](O)[C@H]3COC(=O)[C@H]23)OCO4)cc(OC)c1OC [PODOFILOX]
- IC50 (HepG2 [1]): 209 nM
- IC50 (HepG2 [2]): 83 nM
- IC50 (A549 [3]): 105 nM
- IC50 (L02): 85 nM
- IC50 (A549 [4]): 291 nM
- IC50 (A549 [5]): 338 nM
- viability at 0.05 µM (HepG2 [11]): 83.7%
- Activity (HepG2 [12]): 2.88%
- Activity (HepG2 [13]): 6.08%
- Activity (HepG2 [14]): 7.38%
- Activity [27]: Toxic

Structure (SMILES): COc1cc([C@@H]2c3cc4c(cc3[C@@H](OC(=O)CC(C)(C)C3=C(C)C(=O)C(C)=C(C)C3=O)[C@H]3COC(=O)[C@H]23)OCO4)cc(OC)c1OC
- IC50 (HepG2 [1]): 193 nM
- IC50 (HepG2 [2]): 107 nM
- IC50 (A549 [3]): 160 nM
- IC50 (L02): 228 nM
- IC50 (A549 [4]): 315 nM
- IC50 (A549 [5]): 302 nM

Structure (SMILES): COc1cc([C@@H]2c3cc4c(cc3[C@@H](OC(=O)OCc3ccc(NC(=O)CC(C)(C)C5=C(C)C(=O)C(C)=C(C)C5=O)cc3)[C@H]3COC(=O)[C@H]23)OCO4)cc(OC)c1OC
- IC50 (HepG2 [1]): 425 nM
- IC50 (HepG2 [2]): 262 nM
- IC50 (A549 [3]): 274 nM
- IC50 (L02): 452 nM
- IC50 (A549 [4]): 596 nM
- IC50 (A549 [5]): 574 nM
